How the values were obtained:
[1] = Tmax in baboon hippocampus at 111 +/- 18 MBq, iv by PET analysis; assay type: ADME, organism-based; conditions: papio anubis, in vivo
Method in brief: (§1)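 Two fasted male baboons were given ketamine (10 mg/kg im) and kept under 1.5–2.0% isoflurane, with core temperature held at 37 °C. Tracer in 10% ethanol/90% saline was given as an iv bolus, and 3-D emission data were acquired for 180 min. Regional time-activity curves came from regions of interest, with right and left regions averaged.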

[2] = Metabolic stability of the compound in baboon plasma assessed as unmetabolized parent fraction after 30 mins by HPLC analysis; assay type: ADME, cell-free; conditions: papio anubis, read-out: Stability
Method in brief: (§2)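 Radiotracer given as an iv bolus to anesthetized baboons. Arterial blood was drawn at 2, 12, 30, 60, 90, 120, 150 and 180 min and centrifuged at 2000 rpm for 1 min. Plasma was mixed with acetonitrile, vortexed and spun at 14,000 rpm for 4 min. The supernatant was counted, then analysed by reversed-phase HPLC with radioactivity detection. Parent percentage was corrected for background and decay, with a QC standard run at the start and end.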

[3] = Drug uptake in baboon cingulate at 111 +/- 18 MBq, iv by PET analysis in presence of WAY100635; assay type: ADME, organism-based, Cingulate cortex; conditions: papio anubis, in vivo
Method in brief: (§3)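 Baboon PET run as for baseline: ketamine/isoflurane anesthesia, iv bolus of tracer, 180 min 3-D acquisition, right and left regions averaged. WAY100635 maleate (0.5 mg/kg iv in 12 mL saline) was given at 50–60 min after tracer injection as a chase/blocking challenge.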

[4] = Binding to baboon plasma proteins; conditions: papio anubis
[5] = Metabolic stability of the compound in baboon plasma assessed as unmetabolized parent fraction after 12 mins by HPLC analysis; assay type: ADME, cell-free; conditions: papio anubis, read-out: Stability; method in brief: as §2
[6] = Metabolic stability of the compound in baboon plasma assessed as unmetabolized parent fraction after 90 mins by HPLC analysis; assay type: ADME, cell-free; conditions: papio anubis, read-out: Stability; method in brief: as §2
[7] = Drug uptake in baboon insular cortex at 111 +/- 18 MBq, iv by PET analysis in presence of WAY100635; assay type: ADME, organism-based; conditions: papio anubis, in vivo; method in brief: as §3
[8] = Tmax in baboon cingulate cortex at 111 +/- 18 MBq, iv by PET analysis; assay type: ADME, organism-based; conditions: papio anubis, in vivo; method in brief: as §1
[9] = Drug uptake in baboon temporal cortex at 111 +/- 18 MBq, iv by PET analysis in presence of WAY100635; assay type: ADME, organism-based; conditions: papio anubis, in vivo; method in brief: as §3
[10] = Tmax in baboon prefrontal cortex at 111 +/- 18 MBq, iv by PET analysis; assay type: ADME, organism-based; conditions: papio anubis, in vivo; method in brief: as §1
Nucleic Acid [11] = assay: Ratio of drug level in thalamus to cerebellum in baboon at 111 +/- 18 MBq, iv after 175 mins by PET analysis; assay type: ADME, organism-based; conditions: papio anubis, in vivo
Nucleic Acid [12] = assay: Ratio of drug level in dorsal raphe nucleus to cerebellum in baboon at 111 +/- 18 MBq, iv after 175 mins by PET analysis; assay type: ADME, organism-based; conditions: papio anubis, in vivo
[13] = Tmax in baboon insula cortex at 111 +/- 18 MBq, iv by PET analysis; assay type: ADME, organism-based; conditions: papio anubis, in vivo; method in brief: as §1
Nucleic Acid [14] = assay: Ratio of drug level in hippocampus to cerebellum in baboon at 111 +/- 18 MBq, iv after 175 mins by PET analysis; assay type: ADME, organism-based; conditions: papio anubis, in vivo
[15] = Metabolic stability of the compound in baboon plasma assessed as unmetabolized parent fraction after 2 mins by HPLC analysis; assay type: ADME, cell-free; conditions: papio anubis, read-out: Stability; method in brief: as §2
Papio anubis = assay: Drug metabolism in baboon at 111 +/- 18 MBq, iv after 2 to 180 mins; assay type: ADME, organism-based; conditions: in vivo; method in brief: as §2
[16] = Metabolic stability of the compound in baboon plasma assessed as unmetabolized parent fraction after 150 mins by HPLC analysis; assay type: ADME, cell-free; conditions: papio anubis, read-out: Stability; method in brief: as §2
[17] = Tmax in baboon amygdala at 111 +/- 18 MBq, iv by PET analysis; assay type: ADME, organism-based; conditions: papio anubis, in vivo; method in brief: as §1
[18] = Metabolic stability of the compound in baboon plasma assessed as unmetabolized parent fraction after 120 mins by HPLC analysis; assay type: ADME, cell-free; conditions: papio anubis, read-out: Stability; method in brief: as §2
Nucleic Acid [19] = assay: Ratio of drug level in amygdala to cerebellum in baboon at 111 +/- 18 MBq, iv after 175 mins by PET analysis; assay type: ADME, organism-based; conditions: papio anubis, in vivo
[20] = Drug uptake in baboon hippocampus at 111 +/- 18 MBq, iv by PET analysis in presence of WAY100635; assay type: ADME, organism-based; conditions: papio anubis, in vivo; method in brief: as §3
Nucleic Acid [21] = assay: Ratio of drug level in temporal cortex to cerebellum in baboon at 111 +/- 18 MBq, iv after 175 mins by PET analysis; assay type: ADME, organism-based; conditions: papio anubis, in vivo
[22] = Drug uptake in baboon thalamus at 111 +/- 18 MBq, iv by PET analysis in presence of WAY100635; assay type: ADME, organism-based; conditions: papio anubis, in vivo; method in brief: as §3
[23] = Drug uptake in baboon caudate at 111 +/- 18 MBq, iv by PET analysis in presence of WAY100635; assay type: ADME, organism-based; conditions: papio anubis, in vivo; method in brief: as §3
Nucleic Acid [24] = assay: Ratio of drug level in insular cortex to cerebellum in baboon at 111 +/- 18 MBq, iv after 175 mins by PET analysis; assay type: ADME, organism-based; conditions: papio anubis, in vivo
Nucleic Acid [25] = assay: Ratio of drug level in anterior cingulate cortex to cerebellum in baboon at 111 +/- 18 MBq, iv after 175 mins by PET analysis; assay type: ADME, organism-based; conditions: papio anubis, in vivo
[26] = Metabolic stability of the compound in baboon plasma assessed as unmetabolized parent fraction after 180 mins by HPLC analysis; assay type: ADME, cell-free; conditions: papio anubis, read-out: Stability; method in brief: as §2
Plasma = assay: Binding to human plasma proteins
[27] = Drug uptake in baboon anterior cingulate at 111 +/- 18 MBq, iv by PET analysis in presence of WAY100635; assay type: ADME, organism-based; conditions: papio anubis, in vivo; method in brief: as §3
Nucleic Acid [28] = assay: Ratio of drug level in cingulate cortex to cerebellum in baboon at 111 +/- 18 MBq, iv after 175 mins by PET analysis; assay type: ADME, organism-based; conditions: papio anubis, in vivo
[29] = Drug uptake in baboon cerebellum at 111 +/- 18 MBq, iv by PET analysis in presence of WAY100635; assay type: ADME, organism-based; conditions: papio anubis, in vivo; method in brief: as §3
[30] = Tmax in baboon cerebellum at 111 +/- 18 MBq, iv by PET analysis; assay type: ADME, organism-based; conditions: papio anubis, in vivo; method in brief: as §1
[31] = Drug uptake in baboon prefrontal cortex at 111 +/- 18 MBq, iv by PET analysis in presence of WAY100635; assay type: ADME, organism-based; conditions: papio anubis, in vivo; method in brief: as §3
[32] = Tmax in baboon striatum at 111 +/- 18 MBq, iv by PET analysis; assay type: ADME, organism-based; conditions: papio anubis, in vivo
Method in brief: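 Baseline PET in two fasted male baboons on an ECAT EXACT HR+ scanner. Animals were immobilized with ketamine (10 mg/kg im), kept on 1.5–2.0% isoflurane via endotracheal tube, held at 37 °C core temperature, and hydrated with 0.9% NaCl. Radiotracer in 10% ethanol/saline was given as an iv bolus. Emission was recorded for 180 min in 3-D mode. Region time-activity curves used right/left averaged ROIs.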

[33] = Metabolic stability of the compound in baboon plasma assessed as unmetabolized parent fraction after 60 mins by HPLC analysis; assay type: ADME, cell-free; conditions: papio anubis, read-out: Stability; method in brief: as §2
[34] = Drug uptake in baboon amygdala at 111 +/- 18 MBq, iv by PET analysis in presence of WAY100635; assay type: ADME, organism-based; conditions: papio anubis, in vivo; method in brief: as §3
Nucleic Acid [35] = assay: Ratio of drug level in prefrontal cortex to cerebellum in baboon at 111 +/- 18 MBq, iv after 175 mins by PET analysis; assay type: ADME, organism-based; conditions: papio anubis, in vivo

## Cn1c(=O)cnn(CCCCN2CCN(c3ccccc3OCC[18F])CC2)c1=O
[1]
  Tmax: 3 min
[2]
  remaining at 0.5 h: 51%
[3]
  Drug uptake: Active
[4]
  plasma protein binding: 35%
[5]
  remaining at 0.2 h: 74%
[6]
  remaining at 1.5 h: 32.5%
[7]
  Drug uptake: Active
[8]
  Tmax: 3 min
[9]
  Drug uptake: Active
[10]
  Tmax: 3 min
Nucleic Acid [11]
  Ratio: 2
Nucleic Acid [12]
  Ratio: 1.75
[13]
  Tmax: 3 min
Nucleic Acid [14]
  Ratio: 4
[15]
  remaining at 2 min: 98%
Papio anubis
  Drug metabolism: Active
[16]
  remaining at 2.5 h: 21.5%
[17]
  Tmax: 3 min
[18]
  remaining at 2 h: 23.5%
Nucleic Acid [19]
  Ratio: 2.4
[20]
  Drug uptake: Active
Nucleic Acid [21]
  Ratio: 2
[22]
  Drug uptake: Active
[23]
  Drug uptake: Active
Nucleic Acid [24]
  Ratio: 2.3
Nucleic Acid [25]
  Ratio: 2.5
[26]
  remaining at 3 h: 18%
Plasma
  plasma protein binding: 11.5%
[27]
  Drug uptake: Active
Nucleic Acid [28]
  Ratio: 1.8
[29]
  Drug uptake: Active
[30]
  Tmax: 3 min
[31]
  Drug uptake: Active
[32]
  Tmax: 3 min
[33]
  remaining at 1 h: 37%
[34]
  Drug uptake: Active
Nucleic Acid [35]
  Ratio: 1.8

— ChEMBL document CHEMBL2413016, “Synthesis and in vivo evaluation of [(18)F]2-(4-(4-(2-(2-fluoroethoxy)phenyl)piperazin-1-yl)butyl)-4-methyl-1,2,4-triazine-3,5(2H,4H)-dione ([(18)F]FECUMI-101) as an imaging probe for 5-HT1A receptor agonist in nonhuman primates” (Bioorg Med Chem, 2013)
